Experimental data pooled from the literature.
Read-out: cell growth or viability

CCCCCCCCCCCCCCCCCCOc1ccc(CC(=O)OCCC[N+](C)(C)C)cc1  inhibition (EKVX; SRB; 10 µM): 3.92%
CCCS(=O)(=O)Oc1cc(C=NNC(=O)c2nc3ccccc3s2)ccc1OC  cell death (HCT-116; MTT; 100 µM; 48 h): 42.7%
C=C(NC(=O)C(=C)NC(=O)c1csc(C2=N[C@@H]3c4csc(n4)[C@H]4NC(=O)c5csc(n5)[C@H]([C@](C)(O)[C@@H](C)O)NC(=O)[C@H]5CSC(=N5)/C(=C/C)NC(=O)[C@H]([C@@H](C)O)NC(=O)c5csc(n5)[C@]3(CC2)NC(=O)[C@H](C)NC(=O)C(=C)NC(=O)[C@H](C)NC(=O)[C@H]([C@@H](C)CC)N[C@@H]2C=Cc3c([C@H](C)O)cc(nc3[C@H]2O)C(=O)O[C@@H]4C)n1)C(N)=O  EC50 (SK-OV-3): 2.5 µM
O=C(Nc1ccc(F)cc1)Nc1nc2cc(-c3ccc4ncn(Cc5ccccc5)c(=O)c4c3)ccc2s1  IC50 (PC-9; MTT; 72 h): 7.3 µM
O=C(Nc1ccc(-c2cn(Cc3ccc(Cl)cc3)nn2)cc1)Nc1ccccc1Br  viability (PC-9; CCK-8; 20 µM; 72 h): 98.3%
NCCC(=O)Nc1ccccc1/N=c1\cc(-c2ccc3c(c2)OCCO3)oc2cc(F)ccc12  inhibition (HCT-116; CCK-8; 1 µM): 11.5%
O=C(Nc1ccc(F)cc1)Nc1nc2cc(-c3ccc4ncn(CCN5CCOCC5)c(=O)c4c3)ccc2s1  IC50 (PC-9; MTT; 72 h): > 20 µM
COc1ccc(NC(=O)Nc2cccc(-c3cn(Cc4ccccc4C)nn3)c2)cc1  viability (PC-9; CCK-8; 20 µM; 72 h): 121%
C[C@H](Nc1ccc2c(c1)OCCn1cc(N3C(=O)OC[C@H]3C(F)F)nc1-2)C(N)=O  EC50 (SK-OV-3; ATP luminescence; 5 days): 0.0574 µM
O=C(Nc1ccc(Cl)cc1)Nc1cccc(-c2cn(Cc3cccc(Br)c3)nn2)c1  viability (PC-9; CCK-8; 50 µM; 72 h): 92.9%
CC(C)NC(=O)Nc1nc2cc(-c3ccc4ncn(Cc5ccccc5)c(=O)c4c3)ccc2s1  IC50 (PC-9; MTT; 72 h): > 20 µM
COc1ccc(NC(=O)Nc2ccc(-c3cn(Cc4cccc(Cl)c4)nn3)cc2)cc1  viability (PC-9; CCK-8; 50 µM; 72 h): 90.4%
CCCCCCCCCCCCCCCCCCOc1ccccc1CC(=O)OCC[N+](C)(C)C  inhibition (EKVX; SRB; 10 µM): 53.1%
O=C(Nc1cc(C(F)(F)F)cc(C(F)(F)F)c1)Nc1nc2cc(-c3ccc4ncn(Cc5ccccc5)c(=O)c4c3)ccc2s1  IC50 (PC-9; MTT; 72 h): > 20 µM
COc1ccc(NC(=O)Nc2cccc(-c3cn(Cc4ccc(C)cc4)nn3)c2)cc1  viability (PC-9; CCK-8; 20 µM; 72 h): 159%
CCCCCCCCCCCCCCCCCCOc1cccc(CC(=O)OCC[N+](C)(C)C)c1  inhibition (EKVX; SRB; 10 µM): 1.89%
COc1ccc(NC(=O)Nc2cccc(-c3cn(Cc4cccc(Cl)c4)nn3)c2)cc1  viability (PC-9; CCK-8; 50 µM; 72 h): 136%
NCCC(=O)Nc1ccccc1/N=c1\cc(-c2ccc3oc(N)nc3c2)oc2ccccc12  inhibition (HCT-116; CCK-8; 1 µM): 42.7%
CCCCCCCCCCCCCCCCCCOc1ccccc1CC(=O)OCC[N+](CC)(CC)CC  inhibition (EKVX; SRB; 10 µM): 56.6%
O=C(Nc1ccc(Cl)cc1)Nc1ccc(-c2cn(Cc3cccc(Cl)c3)nn2)cc1  viability (PC-9; CCK-8; 20 µM; 72 h): 72.1%
COc1ccc(NC(=O)Nc2cccc(-c3cn(Cc4ccc(Cl)cc4)nn3)c2)cc1  viability (PC-9; CCK-8; 20 µM; 72 h): 147%
CCCCCCCCCCCCCCCCCCOc1ccccc1CC(=O)OCC[N+]1(C)CCCCC1  inhibition (EKVX; SRB; 10 µM): 36.9%
COc1ccc2/c(=N/c3ccccc3NC(=O)N3CCOCC3)cc(-c3ccc4c(c3)OCCO4)oc2c1  inhibition (HCT-116; CCK-8; 1 µM): 11.6%
O=C(Nc1ccc(-c2cn(Cc3ccc(Br)cc3)nn2)cc1)Nc1ccccc1Br  viability (PC-9; CCK-8; 50 µM; 72 h): 106%
COc1cccc(NC(=O)Nc2nc3cc(-c4ccc5ncn(Cc6ccccc6)c(=O)c5c4)ccc3s2)c1  IC50 (PC-9; MTT; 72 h): > 20 µM
CS(=O)(=O)NCCC(=O)Nc1ccccc1/N=c1\cc(-c2ccc3nc(N)oc3c2)oc2ccccc12  inhibition (HCT-116; CCK-8; 1 µM): 3.17%
Cc1nc(Nc2ncc(C(=O)Nc3c(C)cccc3Cl)s2)cc(N2CC[C@H](O)C2)n1  inhibition (Raji; ATP luminescence; 10 µM; 72 h): -2%
O=C(Nc1ccc(Cl)cc1)Nc1ccc(-c2cn(Cc3ccc(Cl)cc3)nn2)cc1  viability (PC-9; CCK-8; 20 µM; 72 h): 86%
COc1ccc(NC(=O)Nc2cccc(-c3cn(Cc4ccc(Br)cc4)nn3)c2)cc1  viability (PC-9; CCK-8; 20 µM; 72 h): 141%
N[C@@H](CO)C(=O)Nc1ccccc1/N=c1\cc(-c2ccc3c(c2)OCO3)oc2ccccc12  inhibition (HCT-116; CCK-8; 1 µM): 12.2%
Cc1nc(NC(=O)N2CCC[C@H]2C(N)=O)sc1-c1ccnc(C(C)(C)C(F)(F)F)c1  EC50 (AGS; ATP luminescence; 5 days): 3.01 µM
O=C(NCc1cn(Cc2ccc(Br)cc2)nn1)Nc1ccccc1Br  viability (PC-9; CCK-8; 50 µM; 72 h): 163%
CCCCCCCCCCCCCCCCCCOc1ccccc1CC(=O)OCC[N+]1(C)CCOCC1  inhibition (EKVX; SRB; 10 µM): 13.3%
CC(C)(C)[C@H](N)C(=O)Nc1ccccc1/N=c1\cc(-c2ccc3c(c2)OCO3)oc2ccccc12  inhibition (HCT-116; CCK-8; 1 µM): 14.6%
O=C(NCc1cn(Cc2ccc(Br)cc2)nn1)Nc1ccc(Cl)cc1  viability (PC-9; CCK-8; 20 µM; 72 h): 111%
Nc1ccccc1/N=c1\cc(-c2ccc3c(c2)OCO3)oc2ccccc12  inhibition (HCT-116; CCK-8; 1 µM): 1.69%
COc1ccc(NC(=O)NCc2cn(Cc3ccccc3C)nn2)cc1  viability (PC-9; CCK-8; 50 µM; 72 h): 109%
O=C(NCc1cn(Cc2cccc(Cl)c2)nn1)Nc1ccc(Cl)cc1  viability (PC-9; CCK-8; 50 µM; 72 h): 90%
CC(=O)Nc1nc2cc(-c3ccc4ncn(Cc5ccccc5)c(=O)c4c3)ccc2s1  IC50 (PC-9; MTT; 72 h): > 20 µM
COCCC(=O)Nc1ccccc1/N=c1\cc(-c2ccc3nc(N)oc3c2)oc2ccccc12  inhibition (HCT-116; CCK-8; 1 µM): 3.71%
CCCCCCCCCCCCCCCCCCOc1cccc(CC(=O)OCCC[N+](C)(C)C)c1  inhibition (EKVX; SRB; 10 µM): 4.64%
O=C(Nc1ccc(Cl)cc1)Nc1cccc(-c2cn(Cc3cccc(Cl)c3)nn2)c1  viability (PC-9; CCK-8; 50 µM; 72 h): 118%
